Screening results: PubChem BioAssay, several laboratories
Shown are actives, neighbours in structure and some others; about 2.6% of the full set was active somewhere.
WT yeast gro inh = growth inhibition of WT yeast, mitochondrial fusion screen | mitochondrial fusion phenotypic screen, WT strain | inhibition, % at 10 µM | actives 2.1% (n = 190,000) | AID 1362; in the data active = inhibition above about 58%; tested in S. cerevisiae
TNAP inh no acc = inhibitors of human TNAP without phosphate acceptor; P05186; purified TNAP, CDP-star luminescence, 30 min; inhibition, % at 20 µM; actives 0.26% (n = 200,000); AID 1012;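 active = tissue-nonspecific alkaline phosphatase inhibition above about 50% at 20 µM in the single-dose screen, limit read from the data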;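 also: 0% = DMSO negative control and 100% = EDTA positive control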
Target sequence (P05186 whole entry, looked up): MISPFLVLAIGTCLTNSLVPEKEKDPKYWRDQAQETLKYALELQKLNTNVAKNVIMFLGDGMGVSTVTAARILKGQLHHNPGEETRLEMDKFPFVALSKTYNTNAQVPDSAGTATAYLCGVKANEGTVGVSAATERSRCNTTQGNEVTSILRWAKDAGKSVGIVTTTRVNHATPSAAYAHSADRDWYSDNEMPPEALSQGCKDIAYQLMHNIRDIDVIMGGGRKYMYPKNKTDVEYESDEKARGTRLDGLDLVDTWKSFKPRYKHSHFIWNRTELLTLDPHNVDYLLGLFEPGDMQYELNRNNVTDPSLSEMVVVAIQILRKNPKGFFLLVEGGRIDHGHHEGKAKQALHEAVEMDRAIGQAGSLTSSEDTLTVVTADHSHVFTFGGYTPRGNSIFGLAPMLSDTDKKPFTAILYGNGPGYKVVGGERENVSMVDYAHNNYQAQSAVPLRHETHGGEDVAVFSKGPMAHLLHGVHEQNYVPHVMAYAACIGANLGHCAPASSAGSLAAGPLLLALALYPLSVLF
TNAP inh hi DEA = TNAP (human) inhibition, high acceptor. P05186. purified TNAP, CDP-star luminescence, 1 M DEA. inhibition, % at 20 µM. actives 0.03% (n = 200,000);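 active = over 50% inhibition of tissue-nonspecific alkaline phosphatase at 20 µM in the single-dose screen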;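 also: plate controls were DMSO wells for no effect and EDTA-quenched wells as full inhibition for full effect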
Arbovirus inh = arbovirus infection inhibition | arbovirus infection cell-based antiviral screen | inhibition, % at 10 µM | actives 0.37% (n = 200,000); in the data active = inhibition above about 30%
TNAP act hi DEA = increases human TNAP activity under high phosphate acceptor concentration | P05186 | purified TNAP, CDP-star luminescence, 1 M DEA, 30 min; stronger effect = higher value; 0 = EDTA background, 1 = DMSO-only activity | activation factor at 20 µM | 200,000 tested, under 10 active | AID 1136;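 active = activation factor at least 2 at 20 µM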
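system = human TNAP | amount = enzyme diluted 1/800 final | reagent = 100 µM CDP-star substrate | signal = luminescent substrate turnover signal | dosing = one dose, 20 µM | benchmarks = EDTA negative control, DMSO positive control | measure = activation factor | timing = 30 min reaction, room temperature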
An asterisk follows results filed as active; i = inactive; x = not tested or not shown.

SMILES	WT yeast gro inh	TNAP inh no acc	TNAP inh hi DEA	Arbovirus inh	TNAP act hi DEA
O=C(N/N=C1\CC2CC=CC12)c1ccc(COc2ccccc2)cc1 (stereo not given)	-2	-5	-7	-16	1.1
O=C(Nc1ncc2c(n1)-c1ccccc1OC2)c1ccc(F)cc1	8	-11	-4	5	1
NNC(=O)/C=C/c1ccc(Cl)cc1Cl	15	-7	-8	-8	1.1
Cc1ccc2nc(SC(C(=O)Nc3ccc(F)cc3)c3ccccc3)[nH]c2c1 (stereo not given)	60*	-28	2	-3	1
CC(=O)c1ccccc1NC(=O)Cn1c(=O)cnc2ccccc21	-25	-8	-4	4	1
COc1ccc(-n2nc3cc(C)c(NC(=O)CC(C)C)cc3n2)cc1	2	-15	-5	-2	1
O=C(CCN1C(=O)/C(=C\c2cccs2)SC1=S)NC1=NCCS1	76*	-3	-1	-4	1
CS(=O)(=O)c1ccc2nc(NC(=O)c3cccc(NS(=O)(=O)c4ccc(F)c(F)c4)c3)sc2c1	-8	-13	-1	65*	1
Fc1ccc(C(CCCn2nnc(-c3cccnc3)n2)c2ccc(F)cc2)cc1	61*	6	-6	-20	1.1
O=C(Cc1ccc(F)cc1)N/N=C/c1ccc(-c2ccc(Cl)c(C(=O)O)c2)o1	-16	-2	-7	13	1.1
CC(=O)CC(=O)Nc1ncccn1	5	-12	-4	4	1
CCc1ccc(C(=O)CSc2n[nH]c(-c3ccncc3)n2)cc1	-12	6	-4	21	1
Clc1ccc(-c2nc(N3CCCCC3)nc3ccccc23)cc1	59*	-48	-16	-11	1.2
C/C(=N\Nc1nc2ccccc2s1)c1ccc(Br)s1	94*	-7	3	-21	1
CCNC(=O)c1ccccc1CCc1ccccc1	-4	-10	-6	-1	1.1
Cc1nc2sc(C(c3ccccc3)N3CCN(c4ccccc4F)CC3)c(O)n2n1 (stereo not given)	0	0	2	2	1
Clc1ccc(OCCn2c(-c3ccco3)nc3ccccc32)cc1	83*	-14	-9	-24	1.1
COc1ccc(C2CC(c3ccccc3)=NN2c2ccc(S(N)(=O)=O)cc2)cc1 (stereo not given)	66*	-20	-27	-32	1.3
Cc1ccc(-n2nnnc2SCc2nnc(-c3ccccc3Br)o2)c(C)c1	27	-3	-4	3	1
CC(C)S(=O)(=O)CC(=O)c1ccc(Cl)cc1	-1	-8	-1	7	1
COc1cccc(C(=O)NCC(=O)OCc2ccc(F)cc2Cl)c1	-17	-4	2	3	1
OC(CNCCC1C=Nc2ccccc21)Cn1c2ccc(Cl)cc2c2cc(Cl)ccc21 (stereo not given)	98*	-2	0	-38	1
Cc1ccc(NC(=O)CS(=O)CC(=O)N(c2ccc(C)cc2)C(C)C(=O)NC2CCCCC2)cc1 (stereo not given)	5	0	-2	3	1
COc1cccc(-n2c(=O)c3cc(OC)c(OC)cc3n(CC(=O)Nc3cc(C)[nH]n3)c2=O)c1	0	-16	-1	3	1
O=C(O)CNC(=O)/C=C/c1ccc(Cl)cc1Cl	20	60*	1	3	1
SMILES	WT yeast gro inh	TNAP inh no acc	TNAP inh hi DEA	Arbovirus inh	TNAP act hi DEA
CCOC(=O)c1ccc(NC(=O)Cn2nnc(-c3ccccc3)n2)cc1	-1	-13	2	39*	1
CCOC(=O)c1sc(NC(=O)Nc2cccc(Cl)c2)cc1C	67*	-10	0	-20	1
Cc1cc(N2CCN(C(=O)c3ccco3)CC2)n2ncc(-c3ccccc3)c2n1	93*	-13	-10	-3	1.1
Cc1cc(C)n(-c2ccc(C(=O)OCC(=O)c3ccc(Br)s3)cc2)n1	30	-1	-1	-1	1
CCN1C(=O)/C(=C\c2ccc(-c3ccc([N+](=O)[O-])cc3OC)o2)SC1=Nc1cccc(C(=O)O)c1	15	12	8	3	0.9
Cc1ccc(C(=O)n2nc(-n3cccc3)c3c(C)cc(C)nc32)cc1	3	58*	0	-7	1
NC(=O)c1cc(Br)cc2c3c([nH]c12)CCCC3	66*	8	4	0	1
Cc1onc(-c2c(F)cccc2Cl)c1C(=O)Nc1nnc(-c2ccccc2)s1	-2	-10	-3	0	1
COc1ccc(C2CC(C)(c3ccc(OC)cc3OC)Nc3ccccc3N2)c(OC)c1 (stereo not given)	72*	-7	-5	2	1.1
CC1CCc2c(sc3nc(CN4CCOCC4)nc(N4CCc5ccccc5C4)c23)C1 (stereo not given)	23	-4	1	0	1
Fc1ccc(-n2nnc(-c3cccnc3)n2)cc1	0	-9	-3	4	1
Oc1ccccc1CNCCCNCc1ccccc1O	0	-48	-1	44*	1
CCCCc1cn([C@@H](CCCCNC(=O)OC(C)(C)C)C(=O)N2CCN(C(=O)OC(C)(C)C)CC2)nn1	-2	-5	-3	5	1
Cc1onc(-c2ccccc2Cl)c1C(=O)Nc1nnc(-c2ccc(Br)cc2)s1	68*	-2	3	-1	1
Cc1ccc(S(=O)(=O)N2CCN(Cc3cc(C(C)C)ccc3O)CC2)cc1	51	-4	2	30*	1
O=C1c2ccccc2C(=O)N1CCCc1nc2ccccc2c(=O)n1CCCn1ccnc1	12	53*	17	7	0.8
CCC(c1nnnn1Cc1ccco1)N(CCN1CCOCC1)Cc1cc2cc(C)ccc2[nH]c1=O (stereo not given)	13	-16	-8	8	1.1
CCN(CC(=O)Nc1cc(Cl)ccc1C)C(=O)C1CCCCC1	-4	-11	-4	-3	1
O=C(CN1C(=O)COc2ccccc21)NCc1ccc(C(=O)O)cc1	6	-12	-9	1	1.1
CCC1=[N+](C)c2cccc3cccc(c23)N1C	59*	-8	3	-6	1
Cc1sc2nc3c4ccccc4c(NCc4ccco4)nn3c(=O)c2c1C	63*	-6	-2	-3	1
CC(C)(C)C1CCC(=NOC(=O)c2ccc(F)cc2)CC1 (stereo not given)	98*	14	4	12	1
CN1CCN(c2ccc(-c3ccc4ccccc4n3)cc2)CC1	73*	-13	-8	-19	1.1
COC(=O)c1sccc1NC(=O)CSc1ccccc1NS(=O)(=O)c1ccc(F)cc1	27	-16	-4	7	1
COc1cccc(N2CCN(CC(=O)Nc3nc4c(s3)CC(C)CC4)CC2)c1 (stereo not given)	16	-36	2	-1	1
Cc1ccc(N/C(N)=N/c2nc(C)cc(N3CCCCC3)n2)c(C)c1	17	i	-25	-31	1.3
CC(=O)c1c(C)oc2ccc(NS(=O)(=O)c3cccs3)cc12	-16	-11	-8	3	1.1
COc1cc(CNc2ccccc2Oc2cc(=O)n(C)c(=O)n2C)cc(OC)c1OC	-1	-2	-4	-3	1
